Laboratory results reported in publication PMC9579399 (Clinical and Translational Science, 2022).

Test system: healthy Chinese male subjects
Assay: Safety evaluation
Assay type: in vivo, human
Conditions: n = 49 per group
Summary of the method: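 AEs recorded throughout the study by investigators, including laboratory tests (hematology, biochemistry, urinalysis), vital signs, physical exams, 12-lead ECG and injection site reactions. Subjects with AEs followed until return to normal or baseline. Incidence calculated as subjects with at least one AE divided by total subjects.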

With `CCCCCCCCCCCCCCCC(=O)N[C@@H](CCC(=O)NCCCC[C@H](NC(=O)[C@H](C)NC(=O)[C@H](C)NC(=O)[C@H](CCC(N)=O)NC(=O)CNC(=O)[C@H](CCC(=O)O)NC(=O)[C@H](CC(C)C)NC(=O)[C@H](Cc1ccc(O)cc1)NC(=O)[C@H](CO)NC(=O)[C@H](CO)NC(=O)[C@@H](NC(=O)[C@H](CC(=O)O)NC(=O)[C@H](CO)NC(=O)[C@@H](NC(=O)[C@H](Cc1ccccc1)NC(=O)[C@@H](NC(=O)CNC(=O)[C@H](CCC(=O)O)NC(=O)[C@H](C)NC(=O)[C@@H](N)Cc1cnc[nH]1)[C@@H](C)O)[C@@H](C)O)C(C)C)C(=O)N[C@@H](CCC(=O)O)C(=O)N[C@@H](Cc1ccccc1)C(=O)N[C@H](C(=O)N[C@@H](C)C(=O)N[C@@H](Cc1c[nH]c2ccccc12)C(=O)N[C@@H](CC(C)C)C(=O)N[C@H](C(=O)N[C@@H](CCCNC(=N)N)C(=O)NCC(=O)N[C@@H](CCCNC(=N)N)C(=O)NCC(=O)O)C(C)C)[C@@H](C)CC)C(=O)O` [Victoza, Liraglutide] the “incidence of AEs” value (percentage of subjects with at least one AE) was 32.7%, the “incidence of TRAEs” value (percentage of subjects with at least one TRAE) was 24.5% and the “Number of events (AEs)” value (single 0.6 mg s.c.) was 19. For the same compound, the “Number of events (TRAEs)” value (single 0.6 mg s.c.) was 12.
